Hits are enriched below; roughly 1.7% of the tested compounds scored in any of these assays.
PLCg1 inh: PLC-gamma1 (human) inhibition, primary screen. P19174. purified PLC-gamma1, fluorogenic substrate, fluorescence. inhibition, % at 12.2 µM. actives 0.84% (n = 370,000). AID 720700
UCH37 inh: blocks the human deubiquitinase UCH37; Q9Y5K5; purified proteasome/UCH37, Ub-AMC cleavage fluorescence; inhibition, % (no concentration beside the values); actives 0.33% (n = 330,000);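 active = mean inhibition over replicate wells above about 20%, limit read from the data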
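Material: Human UCH37 enzyme supplied as purified proteasome complex | Schedule: 30 min preincubation with enzyme, 25 min cleavage at room temperature | Detection: AMC fluorescence 355/460 nm | Measure: % inhibition of Ub-AMC cleavage fluorescence | Controls: Wells without proteasome as full block, compound-free enzyme plus substrate as uninhibited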
PLCb3 inh: blocks human PLC-beta3 enzyme activity; Q01970; Purified PLC-beta3, fluorogenic substrate, fluorescence; inhibition, % at 12.2 µM; actives 0.18% (n = 370,000); AID 720704; in the data active = inhibition above about 11%
Rpn11 block: blocks the human proteasome subunit Rpn11; actives 0.59% (n = 360,000); O00487; human 26S proteasome, Ub4-pepOG fluorescence polarization; 20S core pre-blocked with epoxomicin; inhibition, % at 20 µM;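 active = inhibition at 20 µM, scaled to each plate's controls, above about 33%, limit read from the data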
Target sequence (O00487 whole entry, looked up): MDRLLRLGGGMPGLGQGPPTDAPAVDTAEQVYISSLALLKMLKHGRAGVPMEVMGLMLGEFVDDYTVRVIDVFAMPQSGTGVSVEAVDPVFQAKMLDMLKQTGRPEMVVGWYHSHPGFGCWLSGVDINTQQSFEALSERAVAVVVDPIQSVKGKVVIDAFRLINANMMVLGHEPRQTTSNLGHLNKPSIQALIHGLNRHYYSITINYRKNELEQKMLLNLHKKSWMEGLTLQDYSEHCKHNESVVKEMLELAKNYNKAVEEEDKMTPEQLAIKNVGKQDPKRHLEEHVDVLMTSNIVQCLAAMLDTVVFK
PLCgamma1 ctr: PLC-gamma1 inhibition, counter-screen for PLC-beta3 hits; shares compounds with PLCg1 inh; purified PLC-gamma1, fluorogenic substrate, fluorescence; inhibition, % at 12.3 µM; actives 3.1% (n = 3,300)
PLCbeta3 conf: confirmation of human PLC-beta3 inhibitors | shares compounds with PLCg1 inh | purified PLC-beta3, fluorogenic substrate fluorescence | inhibition, % at 12.3 µM | actives 1% (n = 3,300); in the data active = inhibition above about 11%
Large screens that a line does not name were inactive (follow-up assays come after a bar, where shown). Cut-off read from the data, not from the text of the source, unless noted: active = inhibition above about 9.5%; inactive = the rest.

COC(=O)c1ccccc1NC(=O)c1ccc(-c2ccc(Br)cc2)o1	none
Cn1c(SCC(=O)NCC2CCCO2)nnc1-c1ccc(S(=O)(=O)N2CCCC2)cc1 (stereo not drawn)	PLCg1 inh 9.8 | PLCgamma1 ctr inactive | PLCbeta3 conf inactive
Cc1cc(Cl)c(OCCCN2CCCCC2)c(Br)c1	PLCg1 inh 10 (no result: UCH37 inh) | PLCgamma1 ctr inactive | PLCbeta3 conf inactive
CC(=O)c1ccc(NC(=O)CCc2nc3sc4c(c3c(=O)[nH]2)CCCC4)cc1	none
C=CCNc1cccc(Br)c1	PLCb3 inh 11 | PLCgamma1 ctr inactive | PLCbeta3 conf inactive
COc1ccc(NS(=O)(=O)c2ccc(S(=O)(=O)N3CCCC3)cc2)cc1Cl	PLCg1 inh 15 | PLCgamma1 ctr inactive | PLCbeta3 conf inactive
O=C(NCc1ccc2c(c1)OCO2)Nc1ccc(F)cc1	none
S=C(NN=Cc1ccc2ncccc2c1)Nc1ccccc1	none (no result: PLCg1 inh, PLCb3 inh, Rpn11 block)
Cc1ccc(CSc2nnc(SCC(=O)NN=Cc3ccc(C(=O)O)cc3)s2)cc1	none (no result: PLCg1 inh, PLCb3 inh, Rpn11 block)
O=C(NN=Cc1ccc2c(c1)OCO2)c1cc2ccccc2o1	none (no result: PLCg1 inh, PLCb3 inh, Rpn11 block)
O=C(CNCCC1=CCCCC1)Nc1ccccc1N1CCCCC1	PLCg1 inh 12 | PLCgamma1 ctr inactive | PLCbeta3 conf inactive
CN1CCN(CCn2c(=S)[nH]c3ccccc3c2=O)CC1	none
COc1ccc([N+](=O)[O-])cc1NC(=O)CSCc1ccccc1C	none
CCS(=O)(=O)N1CCC(C(=O)NCCCN2CCC(Cc3ccccc3)CC2)CC1	PLCg1 inh 11 | PLCgamma1 ctr inactive | PLCbeta3 conf inactive
O=C(COc1ccc(Br)cc1Br)NC(=O)NC1CCCC1	none
COc1cc(/C=N/Nc2nc(Nc3ccccc3)nc(N3CCCCC3)n2)ccc1OCC(=O)O	PLCg1 inh 12 (no result: UCH37 inh) | PLCgamma1 ctr inactive | PLCbeta3 conf inactive
O=C1C(=O)c2ccccc2C(O)=C1c1ccccc1F	none
CC(=C/C(=O)O)/C(=C/c1ccccc1)C(=O)O	PLCg1 inh 10 | PLCgamma1 ctr inactive | PLCbeta3 conf inactive
NC(=NOC(=O)Cc1ccccc1[N+](=O)[O-])c1ccncc1	none (no result: PLCg1 inh, PLCb3 inh, Rpn11 block)
CC(C)CC(=O)NC(=S)Nc1nc(-c2cccc3ccccc23)cs1	PLCg1 inh 16 | PLCgamma1 ctr inactive | PLCbeta3 conf inactive
CCN1C(=O)/C(=C\N(C)C)SC1=NS(=O)(=O)c1ccc(C)cc1	none (no result: PLCg1 inh, PLCb3 inh, Rpn11 block)
CCCCN1C(=O)/C(=C/C=C2\SCCN2C)SC1=S	none (not shown: Rpn11 block)
CC(=C/C(=O)O)/C(=C\c1ccc(Br)o1)C(=O)O	none
O=C(O)c1ccccc1NN=CC1=C(N2CCOCC2)/C(=C\c2ccccc2)CC1	none (no result: PLCg1 inh, PLCb3 inh, Rpn11 block)
O=C(CCc1nc2sc3c(c2c(=O)[nH]1)CCCC3)NCCc1ccc(Cl)cc1	none (no result: UCH37 inh)
Cc1cccc(NC(=O)CCc2nc3sc4c(c3c(=O)[nH]2)CCCC4)n1	none
O=c1c2ccccc2[nH]c(=S)n1CCN1CCN(Cc2ccccc2)CC1	PLCg1 inh 11 | PLCgamma1 ctr inactive | PLCbeta3 conf inactive
CCCC(=NNC(=O)c1ccccc1C)c1ccccc1	none (no result: PLCg1 inh, PLCb3 inh, Rpn11 block)
Cc1ccc(C=NNC(=O)C(C)Oc2ccccc2[N+](=O)[O-])s1 (stereo not drawn)	none (no result: PLCg1 inh, PLCb3 inh, Rpn11 block)
CNC(=S)N(Cc1ccc(OC)cc1)C1CC(=O)N(c2ccc(Cl)cc2)C1=O (stereo not drawn)	PLCg1 inh 9.6 | PLCgamma1 ctr inactive | PLCbeta3 conf inactive
COC(=O)Nc1cc([N+](=O)[O-])ccc1OC	PLCg1 inh 10.0 | PLCgamma1 ctr inactive | PLCbeta3 conf inactive
CSCCC(NC(=O)OCc1ccccc1)C(=O)NCc1cccnc1 (stereo not drawn)	PLCg1 inh 9.8 | PLCgamma1 ctr inactive | PLCbeta3 conf inactive
COc1cccc(NC(=O)C(Sc2nnc(Nc3ccccc3C)s2)c2ccccc2)c1 (stereo not drawn)	PLCg1 inh 10.0 | PLCgamma1 ctr inactive | PLCbeta3 conf inactive
Cc1ccc(NC(=O)CSc2nnc(C3CCCCC3)n2N)cc1F	PLCg1 inh 13 | PLCgamma1 ctr inactive | PLCbeta3 conf inactive
COc1ccc([N+](=O)[O-])cc1NC(=O)CSCc1ccc(Br)cc1	PLCg1 inh 11 | PLCgamma1 ctr inactive | PLCbeta3 conf inactive
CCOC(=O)COc1nc2ccc(Br)cc2c(-c2ccccc2)c1C(C)=O	PLCg1 inh 9.8 | PLCgamma1 ctr inactive | PLCbeta3 conf inactive

Assay outcomes deposited in PubChem by several laboratories.
